Results from ChEMBL document CHEMBL1275459 (2008).
Values after ≈ are worked out from the molar mass of the structure shown.

What was measured:
Klebsiella pneumoniae [1] = test: Antimicrobial activity against ciprofloxacin-resistant Klebsiella pneumoniae isolate 95 harboring GyrA Ser83Leu, Asp78Asn, Ala171Ser and Val198Ile mutant gene by agar dilution method; assay type: functional
Klebsiella pneumoniae [2] = test: Antimicrobial activity against ciprofloxacin-resistant Klebsiella pneumoniae isolate 863 harboring GyrA Ser83Leu, Asp78Asn, Ala171Ser and Val198Ile mutant gene by agar dilution method; assay type: functional
Klebsiella pneumoniae [3] = test: Antimicrobial activity against ciprofloxacin-resistant Klebsiella pneumoniae isolate 149 harboring GyrA Ser83Leu, Asp78Asn, Ala171Ser and Val198Ile mutant gene by agar dilution method; assay type: functional
Klebsiella pneumoniae [4] = test: Antimicrobial activity against ciprofloxacin-resistant Klebsiella pneumoniae isolate 103 harboring GyrA Ser83Leu, Asp78Asn, Ala171Ser and Val198Ile mutant gene by agar dilution method; assay type: functional
Klebsiella pneumoniae [5] = test: Antimicrobial activity against ciprofloxacin-resistant Klebsiella pneumoniae isolate 663 harboring GyrA Ser83Leu, Asp78Asn, Ala171Ser and Val198Ile mutant gene by agar dilution method; assay type: functional
Klebsiella pneumoniae [6] = test: Antimicrobial activity against ciprofloxacin-resistant Klebsiella pneumoniae isolate 94 harboring GyrA Ser83Leu, Asp78Asn, Ala171Ser and Val198Ile mutant gene by agar dilution method; assay type: functional
Klebsiella pneumoniae [7] = test: Antimicrobial activity against ciprofloxacin-resistant Klebsiella pneumoniae isolate 779 harboring GyrA Ser83Leu, Asp78Asn, Ala171Ser and Val198Ile mutant gene by agar dilution method; assay type: functional
Klebsiella pneumoniae [8] = test: Antimicrobial activity against ciprofloxacin-resistant Klebsiella pneumoniae isolate 234 harboring GyrA Ser83Leu, Asp78Asn, Ala171Ser and Val198Ile mutant gene by agar dilution method; assay type: functional
Klebsiella pneumoniae [9] = test: Antimicrobial activity against ciprofloxacin-resistant Klebsiella pneumoniae isolate 3 harboring GyrA Ser83Leu, Asp78Asn, Ala171Ser and Val198Ile mutant gene by agar dilution method; assay type: functional
Klebsiella pneumoniae [10] = test: Antimicrobial activity against ciprofloxacin-resistant Klebsiella pneumoniae isolate 27 harboring GyrA Ser83Leu, Asp78Asn, Ala171Ser and Val198Ile mutant gene by agar dilution method; assay type: functional
Klebsiella pneumoniae [11] = test: Antimicrobial activity against ciprofloxacin-resistant Klebsiella pneumoniae isolate 719 harboring GyrA Ser83Leu, Asp78Asn, Ala171Ser and Val198Ile mutant gene by agar dilution method; assay type: functional
Klebsiella pneumoniae [12] = test: Antimicrobial activity against ciprofloxacin-resistant Klebsiella pneumoniae isolate 205 harboring GyrA Ser83Leu, Asp78Asn, Ala171Ser and Val198Ile mutant gene by agar dilution method; assay type: functional
Klebsiella pneumoniae [13] = test: Antimicrobial activity against ciprofloxacin-resistant Klebsiella pneumoniae isolate 769 harboring GyrA Ser83Ile and Gly177Arg mutant gene by agar dilution method; assay type: functional
Klebsiella pneumoniae [14] = test: Antimicrobial activity against ciprofloxacin-resistant Klebsiella pneumoniae isolate 828 harboring GyrA Ser83Ile and Gly177Arg mutant gene by agar dilution method; assay type: functional
Klebsiella pneumoniae [15] = test: Antimicrobial activity against ciprofloxacin-resistant Klebsiella pneumoniae isolate 827 harboring GyrA Ser83Ile mutant gene by agar dilution method; assay type: functional
Klebsiella pneumoniae [16] = test: Antimicrobial activity against ciprofloxacin-resistant Klebsiella pneumoniae isolate 772 harboring GyrA Ser83Ile mutant gene by agar dilution method; assay type: functional
Klebsiella pneumoniae [17] = test: Antimicrobial activity against ciprofloxacin-resistant Klebsiella pneumoniae isolate 721 harboring GyrA Ala171Ser, Leu187Ile and Val198Ile mutant gene by agar dilution method; assay type: functional
Klebsiella pneumoniae [18] = test: Antimicrobial activity against ciprofloxacin-resistant Klebsiella pneumoniae isolate 836 by agar dilution method; assay type: functional
Klebsiella pneumoniae [19] = test: Antimicrobial activity against ciprofloxacin-intermediate resistant Klebsiella pneumoniae isolate 753 harboring GyrA Ser83Ile mutant gene by agar dilution method; assay type: functional
Klebsiella pneumoniae [20] = test: Antimicrobial activity against ciprofloxacin-intermediate resistant Klebsiella pneumoniae isolate 21 by agar dilution method; assay type: functional
Klebsiella pneumoniae [21] = test: Antimicrobial activity against ciprofloxacin-intermediate resistant Klebsiella pneumoniae isolate 715 by agar dilution method; assay type: functional
Klebsiella pneumoniae [22] = test: Antimicrobial activity against ciprofloxacin-susceptible Klebsiella pneumoniae isolate 840 harboring GyrA Ala171Ser, Leu187Ile and Val198Ile mutant gene by agar dilution method; assay type: functional
Klebsiella pneumoniae [23] = test: Antimicrobial activity against ciprofloxacin-susceptible Klebsiella pneumoniae isolate 685 harboring GyrA Ala171Ser, Leu187Ile and Val198Ile mutant gene by agar dilution method; assay type: functional
Klebsiella pneumoniae [24] = test: Antimicrobial activity against ciprofloxacin-susceptible Klebsiella pneumoniae isolate 212 harboring GyrA Ala171Ser, Leu187Ile and Val198Ile mutant gene by agar dilution method; assay type: functional
Klebsiella pneumoniae [25] = test: Antimicrobial activity against ciprofloxacin-susceptible Klebsiella pneumoniae isolate 517 harboring GyrA Ala171Ser, Leu187Ile and Val198Ile mutant gene by agar dilution method; assay type: functional
Klebsiella pneumoniae [26] = test: Antimicrobial activity against ciprofloxacin-susceptible Klebsiella pneumoniae isolate 838 harboring GyrA Ser83Tyr, Ala171Ser, Leu187Ile and Val198Ile mutant gene by agar dilution method; assay type: functional
Klebsiella pneumoniae [27] = test: Antimicrobial activity against ciprofloxacin-susceptible Klebsiella pneumoniae isolate 49 harboring GyrA Asp87Asn, Arg154Ser and Ala171Ser mutant gene by agar dilution method; assay type: functional
Klebsiella pneumoniae [28] = test: Antimicrobial activity against ciprofloxacin-susceptible Klebsiella pneumoniae isolate 182 harboring GyrA Ser83Thr and Ala171Ser mutant gene by agar dilution method; assay type: functional
Klebsiella pneumoniae [29] = test: Antimicrobial activity against ciprofloxacin-susceptible Klebsiella pneumoniae isolate 737 harboring GyrA Ser83Leu and Val198Ile mutant gene by agar dilution method; assay type: functional
Klebsiella pneumoniae [30] = test: Antimicrobial activity against ciprofloxacin-susceptible Klebsiella pneumoniae isolate 724 harboring GyrA Ser83Ile mutant gene by agar dilution method; assay type: functional
Klebsiella pneumoniae [31] = test: Antimicrobial activity against ciprofloxacin-susceptible Klebsiella pneumoniae isolate 738 by agar dilution method; assay type: functional
Method in brief: (§1)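 MIC read by agar dilution on Mueller-Hinton agar following CLSI (formerly NCCLS) recommendations. K. pneumoniae isolates were identified with the API 20E system and confirmed as nonduplicated by randomly amplified polymorphic DNA analysis.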

Klebsiella pneumoniae [32] = test: Antimicrobial activity against ciprofloxacin-susceptible Klebsiella pneumoniae isolate 577 by agar dilution method; assay type: functional; method in brief: as §1
Klebsiella pneumoniae [33] = test: Antimicrobial activity against ciprofloxacin-susceptible Klebsiella pneumoniae isolate 760 by agar dilution method; assay type: functional
Klebsiella pneumoniae [34] = test: microbe, parasite or virus in culture; details: isolate 16
Klebsiella pneumoniae [35] = test: microbe, parasite or virus in culture; details: isolate 19
Klebsiella pneumoniae [36] = test: microbe, parasite or virus in culture; details: isolate 29
Klebsiella pneumoniae [37] = test: microbe, parasite or virus in culture; details: isolate 24
Klebsiella pneumoniae [38] = test: microbe, parasite or virus in culture; details: isolate 3

Row | SMILES | MIC (Klebsiella pneumoniae [1]) [µg/mL] | MIC (Klebsiella pneumoniae [2]) [µg/mL] | MIC (Klebsiella pneumoniae [3]) [µg/mL] | MIC (Klebsiella pneumoniae [4]) [µg/mL] | MIC (Klebsiella pneumoniae [5]) [µg/mL] | MIC (Klebsiella pneumoniae [6]) [µg/mL] | MIC (Klebsiella pneumoniae [7]) [µg/mL] | MIC (Klebsiella pneumoniae [8]) [µg/mL] | MIC (Klebsiella pneumoniae [9]) [µg/mL] | MIC (Klebsiella pneumoniae [10]) [µg/mL] | MIC (Klebsiella pneumoniae [11]) [µg/mL] | MIC (Klebsiella pneumoniae [12]) [µg/mL] | MIC (Klebsiella pneumoniae [13]) [µg/mL] | MIC (Klebsiella pneumoniae [14]) [µg/mL] | MIC (Klebsiella pneumoniae [15]) [µg/mL] | MIC (Klebsiella pneumoniae [16]) [µg/mL] | MIC (Klebsiella pneumoniae [17]) [µg/mL] | MIC (Klebsiella pneumoniae [18]) [µg/mL] | MIC (Klebsiella pneumoniae [19]) [µg/mL] | MIC (Klebsiella pneumoniae [20]) [µg/mL] | also measured
1 | CCn1cc(C(=O)O)c(=O)c2ccc(C)nc21 [NALIDIXIC ACID] | > 512 | > 512 | > 512 | > 512 | > 512 | > 512 | > 512 | > 512 | > 512 | > 512 | > 512 | > 512 | > 512 | > 512 | > 512 | > 512 | > 512 | > 512 | > 512 | 16 (≈ 68.9 µM) | MIC (Klebsiella pneumoniae [21]): 16 µg/mL (≈ 68.9 µM); MIC (Klebsiella pneumoniae [22]): 16 µg/mL (≈ 68.9 µM); MIC (Klebsiella pneumoniae [23]): > 512 µg/mL; MIC (Klebsiella pneumoniae [24]): 16 µg/mL (≈ 68.9 µM); MIC (Klebsiella pneumoniae [25]): 8 µg/mL (≈ 34.4 µM); MIC (Klebsiella pneumoniae [26]): 256 µg/mL (≈ 1100 µM); MIC (Klebsiella pneumoniae [27]): > 512 µg/mL; MIC (Klebsiella pneumoniae [28]): 4 µg/mL (≈ 17.2 µM); MIC (Klebsiella pneumoniae [29]): 8 µg/mL (≈ 34.4 µM); MIC (Klebsiella pneumoniae [30]): 8 µg/mL (≈ 34.4 µM); MIC (Klebsiella pneumoniae [31]): 8 µg/mL (≈ 34.4 µM); MIC (Klebsiella pneumoniae [32]): 4 µg/mL (≈ 17.2 µM); MIC (Klebsiella pneumoniae [33]): 4 µg/mL (≈ 17.2 µM)
2 | O=C(O)c1cn(C2CC2)c2cc(N3CCNCC3)c(F)cc2c1=O [CIPROFLOXACIN] | 128 (≈ 386 µM) | 128 (≈ 386 µM) | 64 (≈ 193 µM) | 64 (≈ 193 µM) | 64 (≈ 193 µM) | 32 (≈ 96.6 µM) | 32 (≈ 96.6 µM) | 16 (≈ 48.3 µM) | 16 (≈ 48.3 µM) | 8 (≈ 24.1 µM) | 8 (≈ 24.1 µM) | 4 (≈ 12.1 µM) | 32 (≈ 96.6 µM) | 32 (≈ 96.6 µM) | 32 (≈ 96.6 µM) | 32 (≈ 96.6 µM) | 8 (≈ 24.1 µM) | 4 (≈ 12.1 µM) | 2 (≈ 6.04 µM) | 2 (≈ 6.04 µM) | MIC (Klebsiella pneumoniae [21]): 2 µg/mL (≈ 6.04 µM); MIC (Klebsiella pneumoniae [22]): 1 µg/mL (≈ 3.02 µM); MIC (Klebsiella pneumoniae [23]): 0.125 µg/mL (≈ 0.377 µM); MIC (Klebsiella pneumoniae [24]): < 0.0312 µg/mL; MIC (Klebsiella pneumoniae [25]): < 0.0312 µg/mL; MIC (Klebsiella pneumoniae [26]): 1 µg/mL (≈ 3.02 µM); MIC (Klebsiella pneumoniae [27]): 0.5 µg/mL (≈ 1.51 µM); MIC (Klebsiella pneumoniae [28]): < 0.0312 µg/mL; MIC (Klebsiella pneumoniae [29]): < 0.0312 µg/mL; MIC (Klebsiella pneumoniae [30]): < 0.0312 µg/mL; MIC (Klebsiella pneumoniae [31]): 1 µg/mL (≈ 3.02 µM); MIC (Klebsiella pneumoniae [32]): 0.125 µg/mL (≈ 0.377 µM); MIC (Klebsiella pneumoniae [33]): < 0.0312 µg/mL; MIC (Klebsiella pneumoniae [34]): 4 µg/mL (≈ 12.1 µM); MIC (Klebsiella pneumoniae [35]): 8 µg/mL (≈ 24.1 µM); MIC (Klebsiella pneumoniae [36]): 16 µg/mL (≈ 48.3 µM); MIC (Klebsiella pneumoniae [37]): 32 µg/mL (≈ 96.6 µM); MIC (Klebsiella pneumoniae [38]): 16 µg/mL (≈ 48.3 µM)
